Source: PubChem (several laboratories)
Pemphigus Ab inh: inhibitors of pemphigus antibody binding to human desmoglein-3. P32926. binding (percent of control), % at 10 µM. 0.48% of 310,000 active. AID 588358. DSG3-coupled beads, scFv-anti-DSG3-GFP binding, flow cytometry; hits give low values;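 active means binding more than 3 SD below its plate's average and above zero; inconclusive means below that plate limit but binding exactly zero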;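 further: hits lower antibody fragment binding to DSG3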
pCIP destab: p/CIP protein destabilization. Q05BA5. F442A p/CIP-EGFP cells, EGFP fluorescence, 16 h. decrease of EGFP signal, % at 10 µM. 0.01% of 290,000 active;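 active means EGFP signal decrease of at least 30% at 10 µM or well 3 SD below plate mean, unless failing retest; inactive means the rest, including hits failing retest or dose response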
Runt-CBFb FRET: Runt domain-CBFb interaction inhibition; Q01196+Q13951; Cerulean-Runt/Venus-CBFb FRET ratio 530/480, 1 h; inhibition, % at 20 µM; 0.46% of 220,000 active;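 active means inhibition over about 50% at 20 µM in the single-dose screen, limit read from the data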;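 further: 0% = DMSO wells and 100% = excess unlabeled CBFb competitor control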
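Measured by: fluorescence energy transfer, 422 nm excitation, 530/480 nm emission; Assay system: Cerulean-Runt domain; Medium: Tris pH 7.5 buffer with BSA; Measure: loss of energy transfer signal; Controls: 5 µM unlabeled CBFb as full-inhibition high control; Incubation: protein complex preformed 1 h, compound exposure 1 h, room temperature, dark.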
RanGTP-Impb inh: disruptors of Ran-importin-beta complex formation – biochemical, FRET, CFP-Ran, YFP-importin-beta, homogeneous, primary screen; cell-free CFP-Ran/YFP-importin-beta FRET ratio; inhibition, % (concentration not given with the values); 1.1% of 300,000 active;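 active means more than half of the replicate wells show a fall in the fluorescence ratio signal beyond about 16%, limit read from the data, passing the limit was not always enough; inconclusive means exactly half of the replicate wells pass the set limit; inactive means fewer than half of replicates pass the limit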;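 further: 0% = DMSO wells and 100% = Ran loaded with GDP instead of GTP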
Runt-SMMHC FRET: Runt domain-CBFb-SMMHC interaction inhibition. Q01196+Q13951. Cerulean-Runt/Venus-CBFb-SMMHC FRET ratio 530/480, 1 h. inhibition, % at 20 µM. 0.74% of 220,000 active. AID 1434;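 active means mean inhibition across duplicate retests at 20 µM reaching about 50%, limit read from the data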;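 further: 0% = DMSO wells and 100% = wells with excess untagged CBFb-SMMHC; inhibitors lower the FRET ratio by blocking Runt binding to CBFb-SMMHC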
Hck Nef HTS: blocks Nef-activated human Hck kinase; P08631; Recombinant Hck-YEEI plus Nef, Z-Lyte FRET kinase assay; 0.68% of 220,000 active; inhibition, % at 20 µM;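 active means Hck-Nef kinase inhibition above about 50%, limit read from the data; inactive means inhibition below that limit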;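 further: 0% = DMSO with Hck plus Nef and 100% = Hck alone without Nef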
Hck-Nef confirm: confirmation of Hck-Nef kinase inhibitors | shares compounds with Hck Nef HTS | 28% of 1,300 active | Recombinant Hck-YEEI:Nef, Z-Lyte FRET kinase assay | calls only at 10 µM | AID 463188;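 active means average inhibition of at least 50%, with Z-scores no higher than 3 in both the phospho-tyrosine peptide and fluorescence counterscreens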
Numbers without * were called inactive. Rows were chosen to be rich in hits. Some 2.1% of all compounds tested hit in one or more screens of this group.

Results for CCc1nnc(NC(=O)CCC(=O)NC2CCCc3ccccc32)s1 (configuration not stated) ?
Pemphigus Ab inh: 112; pCIP destab: -2; Runt-CBFb FRET: -2; RanGTP-Impb inh: 2; Runt-SMMHC FRET: 4; Hck Nef HTS: 2

What do the screens show for `CC1(c2nnc(Cc3ccccc3)o2)CC(c2ccncc2)=NO1` (configuration not stated)?
Pemphigus Ab inh: 105; RanGTP-Impb inh: inconclusive

Results for NC(=S)N/N=C/c1coc2ccc(Br)cc2c1=O ?
Pemphigus Ab inh: 108; pCIP destab: -6; Runt-CBFb FRET: 3; RanGTP-Impb inh: 0; Runt-SMMHC FRET: 0; Hck Nef HTS: 73*; Hck-Nef confirm: active

Results for O=C(NCc1ccco1)c1cccnc1Cl ?
Pemphigus Ab inh: 96; pCIP destab: -11; Runt-CBFb FRET: -1; RanGTP-Impb inh: 5; Runt-SMMHC FRET: 0; Hck Nef HTS: 3

How did O=C(N/N=C/c1ccc([N+](=O)[O-])o1)c1ccc(NS(=O)(=O)c2cccs2)cc1 do in these assays?
Pemphigus Ab inh: 86; pCIP destab: -5; Runt-CBFb FRET: 0; RanGTP-Impb inh: 2; Runt-SMMHC FRET: -2; Hck Nef HTS: 55*; Hck-Nef confirm: inactive

How did COCCN(C(=O)CSCc1ccccc1)c1c(N)n(Cc2ccccc2)c(=O)[nH]c1=O do in these assays?
Pemphigus Ab inh: 102; pCIP destab: -44; RanGTP-Impb inh: -6

Results for COC(=O)c1c(NC(=O)CCS(=O)(=O)c2ccccc2)sc2c1CCN(C)C2 ?
Pemphigus Ab inh: 107; pCIP destab: -4; RanGTP-Impb inh: 79*

Results for C=CCn1c(N)c(C(=O)Nc2ccccc2)c2nc3ccccc3nc21 ?
Pemphigus Ab inh: 104; pCIP destab: -20; Runt-CBFb FRET: 4; RanGTP-Impb inh: 18*; Runt-SMMHC FRET: 5; Hck Nef HTS: 3

How did COc1cccc(-n2c(C)c3c(OC)cccc(=O)c3c2C)c1 do in these assays?
Pemphigus Ab inh: 105; pCIP destab: -8; Runt-CBFb FRET: 4; RanGTP-Impb inh: 0; Runt-SMMHC FRET: -9; Hck Nef HTS: 51*; Hck-Nef confirm: inactive

How did C[N+]1(CC(=O)NNc2c3ccccc3nc3ccccc23)CCOCC1 do in these assays?
pCIP destab: -15; Runt-CBFb FRET: 4; RanGTP-Impb inh: 2; Runt-SMMHC FRET: 14; Hck Nef HTS: 18

How did COc1ccc(N2CCN(CCNC(=O)c3ccc4c(c3)[nH]c(=S)n3c5ccccc5nc43)CC2)cc1 do in these assays?
pCIP destab: -7; Runt-CBFb FRET: 5; RanGTP-Impb inh: 1; Runt-SMMHC FRET: 0; Hck Nef HTS: 51*; Hck-Nef confirm: inactive

Results for CCc1cc(=O)oc2cc3occ(-c4ccc(OC)c(F)c4)c3cc12 ?
Pemphigus Ab inh: 96; pCIP destab: -8; Runt-CBFb FRET: -3; RanGTP-Impb inh: -1; Runt-SMMHC FRET: -5; Hck Nef HTS: 58*; Hck-Nef confirm: inactive

Results for N#Cc1ccc(C(=O)CSc2n[nH]c(=O)n2Cc2ccco2)cc1 ?
pCIP destab: -11; Runt-CBFb FRET: 3; RanGTP-Impb inh: -1; Runt-SMMHC FRET: 1; Hck Nef HTS: 18

What do the screens show for `COc1ccc(/C=N/Nc2nc(-c3ccc(C)cc3)c(NC(C)=O)s2)cc1OC`?
pCIP destab: 8; Runt-CBFb FRET: 6; RanGTP-Impb inh: 6; Runt-SMMHC FRET: -3; Hck Nef HTS: 99*; Hck-Nef confirm: active

Results for CC(C)(C)C(=O)N1CCC2CC1c1cc(Cl)ccc12 (configuration not stated) ?
Pemphigus Ab inh: 94
